Laboratory results reported in ChEMBL document CHEMBL3596176, “Geleganidines A-C, Unusual Monoterpenoid Indole Alkaloids from Gelsemium elegans” (J Nat Prod, 2015).

Legend:
[1] = Cytotoxicity against rat PC12 cells assessed as inhibition of cell growth after 72 hrs by MTT assay; type: functional, cell-based; settings: PC-12, 72 h
Procedure, shortened: (§1)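 Cells kept in RPMI 1640 plus 10% FBS at 37 °C in humidified 5% CO2. Seeded for 24 h, then exposed to a range of compound concentrations for 72 h. MTT (5 mg/mL solution) added, followed by 4 h incubation. Medium removed and formazan dissolved in DMSO; absorbance at 570 nm. IC50 taken from dose-response curves, reported as mean ± SD.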

MCF7 = test: Cytotoxicity against human MCF7 cells assessed as inhibition of cell growth after 72 hrs by MTT assay; type: functional, cell-based; settings: MCF7, 72 h; procedure, shortened: as §1

Row | SMILES | IC50 [1] | IC50 (MCF7)
1 | C/C=C1\CN(C=O)[C@H]2C[C@@]3(C(=O)N(OC)c4cc(OC)ccc43)[C@H]3C[C@@H]1[C@@H]2CO3 | > 50 µM | > 50 µM
2 | C/C=C1\CN2C(=O)[C@]3(c4ccc(OC)cc4/N=N/c4cc(OC)ccc4[C@@]45C[C@H]6[C@H]7CO[C@@H]4C[C@H]7/C(=C/C)CN6C5=O)C[C@H]2[C@H]2CO[C@@H]3C[C@@H]12 | > 50 µM | 38.4 µM
3 | C/C=C1\CN(C(=O)N2C/C(=C\C)[C@@H]3C[C@H]4OC[C@@H]3[C@@H]2C[C@@]42C(=O)N(OC)c3cc(OC)ccc32)[C@H]2C[C@@]3(C(=O)N(OC)c4ccccc43)[C@H]3C[C@@H]1[C@@H]2CO3 | 16.1 µM | > 50 µM
4 | C/C=C1\CN2C(=O)[C@]3(c4ccc(OC)cc4N)C[C@H]2[C@H]2CO[C@@H]3C[C@@H]12 | > 50 µM | > 50 µM
5 | C/C=C1\CN2C(=O)[C@]3(c4ccc(OC)cc4NOC)C[C@H]2[C@H]2CO[C@@H]3C[C@@H]12 | > 50 µM | > 50 µM
6 | C/C=C1\CN[C@H]2C[C@@]3(C(=O)N(OC)c4cc(OC)ccc43)[C@H]3C[C@@H]1[C@@H]2CO3 | > 50 µM | > 50 µM
7 | C/C=C1\CN[C@H]2C[C@@]3(C(=O)N(OC)c4ccccc43)[C@H]3C[C@@H]1[C@@H]2CO3 | > 50 µM | > 50 µM
